Reference: ChEMBL document CHEMBL1131141, “Novel 1,1,3-trioxo-2H,4H-thieno[3,4-e][1,2,4]thiadiazine derivatives as non-nucleoside reverse transcriptase inhibitors that inhibit human immunodeficiency virus type 1 replication” (J Med Chem, 1998)

How the values were obtained:
[1] = tested on: Human immunodeficiency virus 1; assay: Selectivity index was measured as the ratio of CC50(HIV-1) to that of EC50(HIV-1); SI Selectivity Index; assay type: functional
MT4 [2] = assay: Dose required to achieve 50% protection of MT-4 cells from HIV-1(IIIB) induced cytopathogenicity, determined by […] method.; assay type: functional, cell-based; settings: Homo sapiens
Outline: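 MT-4 cells infected with HIV-1(IIIB); value is the dose giving 50% protection against virus-induced cytopathogenicity, read out by MTT viability assay. Mean of at least two separate experiments.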

MT4 [3] = assay: Dose required to reduce the viability of mock-infected cells by 50%, determined by MTT method.; assay type: functional; settings: Homo sapiens
Outline: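 Mock-infected MT-4 cells; value is the dose lowering cell viability by 50%, read out by MTT assay. Mean of at least two separate experiments.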

[4] = Selectivity index was measured as the ratio of CC50(HIV-1) to that of EC50(HIV-1); assay type: functional

Structure (SMILES)	SI [1]	EC50 (MT4 [2])	CC50 (MT4 [3])	SI [4]
CN1C(=O)N(Cc2c(Cl)cccc2Cl)S(=O)(=O)c2cscc21	<1	> 528000 nM	528 µM	–
N#CCN1C(=O)N(CCc2ccccc2)S(=O)(=O)c2cscc21	11	3600 nM	40.3 µM	–
N#CCN1C(=O)N(Cc2cccc(F)c2)S(=O)(=O)c2cscc21	1872	50 nM	93.6 µM	–
Cc1ccnc2c1NC(=O)c1cccnc1N2C1CC1 [NEVIRAPINE]	22800	30 nM	683 µM	–
N#CCN1C(=O)N(Cc2ccccn2)S(=O)(=O)c2cscc21	>340	1100 nM	> 374 µM	–
CCN1C(=O)N(Cc2ccccn2)S(=O)(=O)c2cscc21	>9	41400 nM	> 387 µM	–
CCN1C(=O)N(Cc2ccccc2Cl)S(=O)(=O)c2cscc21	83	7300 nM	605 µM	–
CN1C(=O)N(Cc2ccccc2Cl)S(=O)(=O)c2cscc21	<1	> 446000 nM	446 µM	–
O=C1N(Cc2cccc(Cl)c2)c2cscc2S(=O)(=O)N1Cc1ccccc1	>149	800 nM	> 119 µM	–
O=C1N(Cc2ccccc2Cl)c2cscc2S(=O)(=O)N1Cc1ccccc1	>1190	100 nM	> 119 µM	–
N#CCN1C(=O)N(Cc2cccc(Br)c2)S(=O)(=O)c2cscc21	762	90 nM	68.6 µM	–
CN1C(=O)N(Cc2ccc(Cl)cc2)S(=O)(=O)c2cscc21	<1	> 417000 nM	417 µM	–
CN1C(=O)N(Cc2ccccc2)S(=O)(=O)c2nn(C)cc21	<1	> 498000 nM	498 µM	–
CCN1C(=O)N(Cc2ccccc2)S(=O)(=O)c2ccsc21	18	20500 nM	374 µM	–
CCN1C(=O)N(Cc2ccccc2)S(=O)(=O)c2nn(C)cc21	<1	> 321000 nM	321 µM	–
N#CCN1C(=O)N(Cc2cc(F)cc(F)c2)S(=O)(=O)c2cscc21	340	300 nM	102 µM	–
CN1C(=O)N(Cc2cccc(Cl)c2)S(=O)(=O)c2cscc21	>96	7600 nM	> 729 µM	–
O=C1N(Cc2ccccc2)c2cscc2S(=O)(=O)N1CCc1ccccc1	21	10900 nM	226 µM	–
CCCN1C(=O)N(Cc2ccccc2)S(=O)(=O)c2ccsc21	–	> 403000 nM	403 µM	–
C#CCN1C(=O)N(Cc2ccccc2)S(=O)(=O)c2cscc21	>376	1000 nM	> 376 µM	–

Structure (SMILES)	SI [1]	EC50 (MT4 [2])	CC50 (MT4 [3])	SI [4]
O=C1N(Cc2ccccc2)c2cscc2S(=O)(=O)N1Cc1ccccn1	415	400 nM	166 µM	–
CCN1C(=O)N(Cc2cccc(Cl)c2)S(=O)(=O)c2cscc21	>334	2100 nM	> 701 µM	–
N#CCN1C(=O)N(Cc2ccccc2)S(=O)(=O)c2ccsc21	73	3000 nM	219 µM	–
O=C1N(Cc2ccccc2)c2sccc2S(=O)(=O)N1Cc1ccccc1	>78	8300 nM	> 650 µM	–
N#CCN1C(=O)N(Cc2ccccc2)S(=O)(=O)c2sc(Cl)cc21	6	24500 nM	152 µM	–
CCOC(=O)CN1C(=O)N(Cc2ccccc2)S(=O)(=O)c2cscc21	18	7400 nM	130 µM	–
N#CCN1C(=O)N(Cc2ccccc2)S(=O)(=O)c2cscc21	559	900 nM	503 µM	–
O=C1N(Cc2ccccc2)c2cc(Cl)sc2S(=O)(=O)N1Cc1ccccc1	>26	4500 nM	> 119 µM	–
N#CCN1C(=O)N(Cc2cccnc2)S(=O)(=O)c2cscc21	>750	200 nM	> 150 µM	–
N#CCN1C(=O)N(Cc2cccc(Cl)c2)S(=O)(=O)c2cscc21	>3778	90 nM	> 340 µM	–
CN1C(=O)N(Cc2ccccc2)S(=O)(=O)c2ccsc21	–	> 811000 nM	> 811 µM	–
O=C1N(Cc2ccc(Cl)cc2)c2cscc2S(=O)(=O)N1Cc1ccccc1	13	1400 nM	18.6 µM	–
C#CCN1C(=O)N(Cc2cccc(Cl)c2)S(=O)(=O)c2cscc21	657	100 nM	65.7 µM	–
CCN1C(=O)N(CCc2ccccc2)S(=O)(=O)c2cscc21	38	8600 nM	330 µM	–
CN1C(=O)N(Cc2ccccc2)S(=O)(=O)c2cscc21	196	2700 nM	528 µM	–
CCN1C(=O)N(Cc2c(Cl)cccc2Cl)S(=O)(=O)c2cscc21	<1	> 74100 nM	74.1 µM	–
CCN1C(=O)N(Cc2ccc(Cl)cc2)S(=O)(=O)c2cscc21	<1	> 273000 nM	273 µM	–
CCN1C(=O)N(Cc2ccccc2)S(=O)(=O)c2cscc21	>310	2500 nM	> 775 µM	–
O=C1N(Cc2ccccc2)c2cscc2S(=O)(=O)N1Cc1ccccc1	>296	2200 nM	> 650 µM	–
Cc1cn([C@H]2C[C@H](N=[N+]=[N-])[C@@H](CO)O2)c(=O)[nH]c1=O [ZIDOVUDINE]	–	0.7 nM	35.6 µM	50600
